From ChEMBL document CHEMBL3853359, “NO Photoreleaser-Deoxyadenosine and -Bile Acid Derivative Bioconjugates as Novel Potential Photochemotherapeutics” (ACS Med Chem Lett, 2016) come the findings set out here.

The source made the active and inactive calls. The calls are words filed in the database; no cut-off is given here. Some results are limits rather than exact numbers.

Data set [1] in a line: Induction of NO release in phosphate buffer at 50 uM and pH 7.4 upon 1.5 mW/cm2 visible-light irradiation. The format is physicochemical. As to conditions: pH 7.4, 50 µM. A digest of the protocol:
(§1)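 NO was monitored directly in real time with an amperometric NO electrode (nanomolar sensitivity). Samples were 50 μM solutions in 10 mM phosphate buffer, pH 7.4, with 0.5% DMSO, kept in the dark and then illuminated with visible light (λ = 420 nm, 1.5 mW cm–2).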

Data set [2] in a line: Cytotoxicity against human K562 assessed as cell growth inhibition incubated for 72 hrs under dark condition by MTT assay. Type of data set: toxicity, cell-based. As to conditions: for IC50 at 72 h: K562 cells; for growth inhibition (GI): k562, 72 h. A digest of the protocol:
(§2)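 MTT read-out after 72 h continuous exposure in the dark. Test concentrations were 10, 25 and 50 μM for K562 leukaemia and HCT116 colon carcinoma cells, and up to 100 μM for normal human skin fibroblasts. IC50 was taken from dose–response curves, as the mean ± SD of three independent experiments.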
On the technique in general: Tetrazolium assays rely on reduction of a dye to a coloured formazan, in cell work by metabolically active cells.

Data set [3] in a line: Cytotoxicity against human HCT116 assessed as cell growth inhibition incubated for 72 hrs under dark condition by MTT assay. The format is toxicity, cell-based, HCT-116. As to conditions: for IC50 at 72 h: HCT116 cells; for growth inhibition (GI): hct-116, 72 h. A digest of the protocol: as §2
Data set [4] is described as follows: Cytotoxicity against human fibroblasts assessed as cell growth inhibition incubated for 72 hrs under dark condition by MTT assay. The format is toxicity, cell-based, Fibroblast. In a few lines:
as §2

A short description of data set [5]: Stability of the compound in phosphate buffer at 50 uM and pH 7.4 under dark condition. Type of data set: physicochemical. As to conditions: pH 7.4, 50 µM. In a few lines: as §1
Data set [6] deals with HCT-116. Put plainly: (§3) Photocytotoxicity against human HCT116 cells assessed as cell growth inhibition incubated for 72 hrs after exposure to 7 mW/cm2 of light-irradiation for 40 mins by MTT assay. Type of data set: functional, cell-based. A digest of the protocol:
(§4)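 HCT116 cells with compound were irradiated with visible light (λ = 420 nm, 7 mW cm–2) for 40 min, then incubated to 72 h. Growth inhibition was read by MTT. IC50 was taken from dose–response curves, as the mean ± SD of three independent experiments.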

Data set [7] in a line: as §3. Type of data set: functional, cell-based. The conditions noted are these: HCT-116, light or radiation study. A digest of the protocol: as §4
Data set [8] in a line: Photoreactivity of the compound in phosphate buffer assessed as photobleaching of visible band at 50 uM and pH 7.4 upon 7 mW/cm2 of light-irradiation measured up to 70 mins. Type of data set: physicochemical. The conditions noted are these: pH 7.4, 70 min. In a few lines:
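50 μM solutions in 10 mM phosphate buffer, pH 7.4, with 0.5% DMSO were irradiated at λ = 420 nm, 7 mW cm–2, from 0 to 70 min. Absorption spectral changes were recorded, and kinetic profiles were followed at λmax and fitted linearly.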

Data set [9] can be described thus: Ratio of cytotoxicity against human HCT116 cells assessed as cell growth inhibition at 50 uM incubated for 72 hrs under dark condition by MTT assay to photocytotoxicity against human HCT116 cells assessed as cell growth inhibition at 50 uM incubated for 72 hrs after exposure to 7 mW/cm2 of light-irradiation for 40 mins by MTT assay.

Consider `C[C@H](CCC(=O)O)[C@H]1CC[C@H]2[C@@H]3[C@@H](O)C[C@@H]4C[C@H](n5cc(CCCNc6ccc([N+](=O)[O-])c(C(F)(F)F)c6)nn5)CC[C@]4(C)[C@H]3CC[C@]12C`, for which, in data set [1], the outcome was Active. Further, the results for the IC50 at 72 h in [2], in [3] and in data set [4] were 31.6 µM, 14 µM and more than 100 µM, respectively. Also, the “growth inhibition (GI)” value in data set [2] and in [3] was “Dose-dependent effect” each time. Moreover, in [5], the Stability result is “Stable”.

With `C[C@H](CCC(=O)O)[C@H]1CC[C@H]2[C@@H]3[C@H](O)C[C@@H]4C[C@H](n5cc(CCCNc6ccc([N+](=O)[O-])c(C(F)(F)F)c6)nn5)CC[C@]4(C)[C@H]3CC[C@]12C`, the IC50 at 72 h is 24 µM in data set [2], 21 µM in data set [3] and 32 µM in data set [4].

For `Nc1ncnc2c1nc(SCCCCCNc1ccc([N+](=O)[O-])c(C(F)(F)F)c1)n2[C@H]1C[C@H](O)[C@@H](CO)O1`, the result in data set [6] was Active. In addition, in [7], the IC50 amounted to 31 µM. Moreover, the result in [1] and in data set [8] was Active. In addition, the concentration for half-maximal inhibition (IC50) at 72 h is 68.1 µM in [2], 66.2 µM in [3] and more than 100 µM in data set [4]. The “growth inhibition (GI)” value in data set [2] and in [3] was “Dose-dependent effect” each time. Further, the Ratio in [9] amounted to 2. Also, the Stability result in data set [5] is “Stable”.

As a reminder, the IC50 is the concentration at which inhibition is half-maximal.
